According to ChEMBL document CHEMBL1134325, “Diaminoindanes as microsomal triglyceride transfer protein inhibitors” (J Med Chem, 2001):

What follows are compounds tested on Rattus norvegicus (assay: Inhibition of plasma triglycerides in normolipidemic rats after 6 h of […] mg/kg oral dosing; no significant change).
Assay type: functional, organism-based
Design: dose 50 mg/kg

SMILES | NS
O=C(Nc1ccc2c(c1)C[C@@H](NS(=O)(=O)c1ccccc1)C2)c1ccccc1-c1ccc(C(F)(F)F)cc1 | no significant change
COC(=O)NCC1Cc2ccc(NC(=O)c3cccc(C)c3-c3ccc(C(F)(F)F)cc3)cc2C1 (stereo not drawn) | no significant change

The compounds below were run on Rattus norvegicus (assay: Inhibition of total cholesterol in normolipidemic rats after 2 hr of 50 mg/kg oral dosing; no significant change).
Assay type: functional, organism-based
Design: dose 50 mg/kg
Outline: (§1)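 Overnight-fasted normolipidemic rats received a single oral dose in cornstarch vehicle. Blood was drawn at 2, 6 and 24 h post-dose and assayed for triglycerides and total cholesterol, with free access to food after the 6 h sample. Value is mean percent inhibition versus a separate vehicle-treated group, unpaired t test p < 0.05, NS = no significant change, N = 6.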

SMILES | NS
O=C(Nc1ccc2c(c1)C[C@@H](NS(=O)(=O)c1ccccc1)C2)c1ccccc1-c1ccc(C(F)(F)F)cc1 | no significant change
COC(=O)NCC1Cc2ccc(NC(=O)c3cccc(C)c3-c3ccc(C(F)(F)F)cc3)cc2C1 (stereo not drawn) | no significant change

These compounds were tested on Rattus norvegicus (assay: Inhibition of plasma triglycerides in normolipidemic rats after 2 hr of 50 mg/kg oral dosing; no significant change).
Assay type: functional, organism-based
Design: dose 50 mg/kg
Outline: as §1

SMILES | NS
O=C(Nc1ccc2c(c1)C[C@@H](NS(=O)(=O)c1ccccc1)C2)c1ccccc1-c1ccc(C(F)(F)F)cc1 | no significant change

These compounds were tested on Rattus norvegicus (assay: Inhibition of total cholesterol in normolipidemic rats after 6 h of […] mg/kg oral dosing; no significant change).
Assay type: functional, organism-based
Design: dose 50 mg/kg

SMILES | NS
O=C(Nc1ccc2c(c1)C[C@@H](NS(=O)(=O)c1ccccc1)C2)c1ccccc1-c1ccc(C(F)(F)F)cc1 | no significant change
COC(=O)NCC1Cc2ccc(NC(=O)c3cccc(C)c3-c3ccc(C(F)(F)F)cc3)cc2C1 (stereo not drawn) | no significant change

The compounds below were run against T1, Microsomal triglyceride transfer protein large subunit (Homo sapiens, UniProt P55157) (assay: In vitro inhibitory activity against MTP using MTP transfer assay).
T1 sequence (P55157 whole entry): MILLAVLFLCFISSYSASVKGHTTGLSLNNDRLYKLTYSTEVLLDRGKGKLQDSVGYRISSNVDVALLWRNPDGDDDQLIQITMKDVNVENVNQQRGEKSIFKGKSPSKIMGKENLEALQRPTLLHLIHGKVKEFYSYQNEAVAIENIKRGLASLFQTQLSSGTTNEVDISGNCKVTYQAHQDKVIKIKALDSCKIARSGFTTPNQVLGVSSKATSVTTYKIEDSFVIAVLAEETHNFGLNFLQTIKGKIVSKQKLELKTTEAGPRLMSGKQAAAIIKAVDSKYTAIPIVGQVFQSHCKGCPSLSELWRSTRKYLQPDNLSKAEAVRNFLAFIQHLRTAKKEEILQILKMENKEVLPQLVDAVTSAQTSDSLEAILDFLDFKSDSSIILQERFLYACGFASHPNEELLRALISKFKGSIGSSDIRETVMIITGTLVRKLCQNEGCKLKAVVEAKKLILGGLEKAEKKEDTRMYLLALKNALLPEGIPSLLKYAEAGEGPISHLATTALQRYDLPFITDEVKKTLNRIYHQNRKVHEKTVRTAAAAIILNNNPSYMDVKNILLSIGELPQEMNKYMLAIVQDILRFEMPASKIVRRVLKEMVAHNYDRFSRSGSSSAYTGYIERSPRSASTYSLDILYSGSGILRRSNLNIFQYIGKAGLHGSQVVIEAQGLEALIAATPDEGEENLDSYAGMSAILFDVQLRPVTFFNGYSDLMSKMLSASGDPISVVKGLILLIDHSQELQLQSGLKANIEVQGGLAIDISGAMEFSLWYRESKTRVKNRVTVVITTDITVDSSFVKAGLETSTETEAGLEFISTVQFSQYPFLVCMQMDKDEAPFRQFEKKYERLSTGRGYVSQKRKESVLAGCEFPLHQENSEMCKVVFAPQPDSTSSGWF

IC50 | SMILES
90 nM | Cc1cccc(C(=O)Nc2ccc3c(c2)CCC(NS(C)(=O)=O)CC3)c1-c1ccc(Cl)cc1 (stereo not drawn)
120 nM | COC(=O)NC1Cc2ccc(NC(=O)c3cc(C)cc(C)c3-c3ccc(Cl)cc3)cc2C1 (stereo not drawn)
80 nM | CN(C)C(=O)NC1Cc2ccc(NC(=O)c3ccccc3-c3ccc(C(F)(F)F)cc3)cc2C1 (stereo not drawn)
120 nM | Cc1cccc(C(=O)Nc2ccc3c(c2)CC(NS(=O)(=O)c2ccccc2)C3)c1-c1ccc(C#N)cc1 (stereo not drawn)
100 nM | Cc1cccc(C(=O)Nc2ccc3c(c2)CC(NS(C)(=O)=O)C3)c1-c1ccc(Cl)cc1 (stereo not drawn)
50 nM | Cc1cccc(C(=O)Nc2ccc3c(c2)CC(NS(=O)(=O)c2cccs2)C3)c1-c1ccc(F)cc1 (stereo not drawn)
90 nM | COC(=O)N[C@@H]1Cc2ccc(NC(=O)c3cc(C)cc(C)c3-c3ccc(C(F)(F)F)cc3)cc2C1
93 nM | Cc1ccc(-c2c(C)cccc2C(=O)Nc2ccc3c(c2)CC(NS(=O)(=O)c2ccccc2)C3)cc1 (stereo not drawn)
150 nM | Cc1cccc(C(=O)Nc2ccc3c(c2)CC(CNS(C)(=O)=O)C3)c1-c1ccc(C(F)(F)F)cc1 (stereo not drawn)
650 nM | O=C(Nc1ccc2c(c1)C[C@@H](NS(=O)(=O)c1ccccc1)C2)c1ccccc1-c1ccc(C(F)(F)F)cc1
24 nM | COC(=O)NCC1Cc2ccc(NC(=O)c3cccc(C)c3-c3ccc(C(F)(F)F)cc3)cc2C1 (stereo not drawn)

These compounds were tested on Rattus norvegicus (assay: Inhibition of plasma triglycerides in normolipidemic rats after 24 h of 50 mg/kg oral dosing; no significant change).
Assay type: functional, organism-based
Design: dose 50 mg/kg
Outline: as §1

SMILES | NS
O=C(Nc1ccc2c(c1)C[C@@H](NS(=O)(=O)c1ccccc1)C2)c1ccccc1-c1ccc(C(F)(F)F)cc1 | no significant change
COC(=O)NCC1Cc2ccc(NC(=O)c3cccc(C)c3-c3ccc(C(F)(F)F)cc3)cc2C1 (stereo not drawn) | no significant change

What follows are compounds tested on Rattus norvegicus (assay: Inhibition of plasma triglycerides in normolipidemic rats after 2 hr of 50 mg/kg oral dosing).
Assay type: functional
Outline: as §1

SMILES | Reduction
COC(=O)NCC1Cc2ccc(NC(=O)c3cccc(C)c3-c3ccc(C(F)(F)F)cc3)cc2C1 (stereo not drawn) | 49%

The compounds below were run on Rattus norvegicus (assay: Inhibition of total cholesterol in normolipidemic rats after 24 hr of 50 mg/kg oral dosing; no significant change).
Assay type: functional, organism-based
Design: dose 50 mg/kg
Outline: as §1

SMILES | NS
O=C(Nc1ccc2c(c1)C[C@@H](NS(=O)(=O)c1ccccc1)C2)c1ccccc1-c1ccc(C(F)(F)F)cc1 | no significant change
COC(=O)NCC1Cc2ccc(NC(=O)c3cccc(C)c3-c3ccc(C(F)(F)F)cc3)cc2C1 (stereo not drawn) | no significant change
